Bioassay records: PubChem, several laboratories
PHOSPHO1 block: PHOSPHO1 (human) inhibition; recombinant PHOSPHO1, absorbance phosphatase assay; inhibition, % at 13.3 µM; 290,000 compounds, 1.1% hits; AID 1565; in the data active = inhibition above about 60%
Target sequence (Q8TCT1 whole entry, looked up): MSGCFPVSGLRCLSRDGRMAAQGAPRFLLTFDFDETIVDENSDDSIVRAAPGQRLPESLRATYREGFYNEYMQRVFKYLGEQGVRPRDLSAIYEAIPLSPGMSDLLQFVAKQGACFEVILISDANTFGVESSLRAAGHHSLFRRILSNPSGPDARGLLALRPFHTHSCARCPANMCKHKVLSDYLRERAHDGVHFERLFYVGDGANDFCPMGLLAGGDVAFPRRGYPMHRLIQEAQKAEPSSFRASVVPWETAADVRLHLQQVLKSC
core dimer inh: blocks dimerization of HCV core protein. 300,000 compounds, 0.33% hits. TR-FRET GST/Flag-core106 dimerization, 1536-well. AID 1899. inhibition, % at 5 µM;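 active = inhibition above the mean of all tested compounds plus 3 SD, set per screening campaign, cut at about 45% in these data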
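Assay system: GST-tagged and Flag-tagged HCV core protein residues 1-106 / Times: compound-protein-antibody incubation 4 h at 22.5 °C / Signal: time-resolved FRET, ex 340 nm, em 617 and 671 nm / Evaluation: % inhibition based on acceptor/donor emission ratio / Benchmarks: wells lacking GST-core106 and wells with excess unlabelled core106 / Repeats: singlicate, one well per compound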
SUMO HTRF inh: blocks human SUMOylation mediated by UBC9; inhibition, % at 35 µM; P63279; AID 2006; 290,000 compounds, 0.36% hits; HTRF SUMOylation assay, SAE1/SAE2 + UBC9, in vitro; in the data active = inhibition above about 50%, passing the limit was not always enough
Target sequence (P63279 whole entry, looked up): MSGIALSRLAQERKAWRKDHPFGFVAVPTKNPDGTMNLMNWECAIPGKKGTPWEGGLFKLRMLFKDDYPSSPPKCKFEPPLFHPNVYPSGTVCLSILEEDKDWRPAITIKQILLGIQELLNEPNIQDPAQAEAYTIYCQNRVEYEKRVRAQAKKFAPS
VIM-2 inh: blocks Pseudomonas aeruginosa VIM-2 metallo-beta-lactamase; purified VIM-2, nitrocefin hydrolysis, epi-absorbance fluorescence; inhibition, % at 5.6 µM; 290,000 compounds, 0.89% hits;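 active = inhibition above the mean of all tested compounds plus 3 SD, cutoff set per screening run, cut at about 7.5% in these data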;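 also: red hydrolysis product quenches plate fluorescence so inhibitors raise well fluorescence; 0% = enzyme with DMSO and 100% = DMSO without enzyme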
NS3 helicase inh: blocks Hepatitis C virus NS3 helicase unwinding; NS3 helicase DNA unwinding, Cy5 molecular beacon fluorescence; inhibition, % at 10.9 µM; 290,000 compounds, 0.56% hits; AID 1800;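 active = inhibition above the mean of all tested compounds plus 3 SD, set per campaign, cut at about 35% in these data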;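 also: 0% = DMSO wells and 100% = thioflavine S control wells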
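Assay system – hepatitis C virus NS3 helicase domain fragment enzyme · Buffer or medium – MOPS pH 6.5, MgCl2, DTT, Tween20, BSA · Reagent – Cy5/quencher beacon DNA duplex and ATP to start · Compound – single 10.9 µM dose · Timing – 1 h at 25 °C · Technique – Cy5 beacon fluorescence read at start and 1 h · Measure – % inhibition of unwinding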
IMP-1 inhibitor: blocks Pseudomonas aeruginosa IMP-1 metallo-beta-lactamase. purified IMP-1, nitrocefin hydrolysis, epi-absorbance fluorescence. inhibition, % at 5.6 µM. 290,000 compounds, 0.45% hits;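 active = inhibition above the mean plus 3 SD of all compounds in the same screening run, cut at about 4.5% in these data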;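 also: 0% = IMP-1 with DMSO and 100% = DMSO wells lacking enzyme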
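System – purified recombinant IMP-1 beta-lactamase · Input – IMP-1 dispensed at 0.2 nM · Timing – 15 min preincubation plus 25 min reaction at 25 °C · Signal – Epi-absorbance fluorescence, 480 nm excitation, 530 nm emission · Measure – percent IMP-1 inhibition derived from blank-referenced optical density · Controls – Enzyme-plus-DMSO low control, enzyme-free DMSO high control · Replication – singlicate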
Starred values were filed as active, the others as inactive; . = not tested or not shown; ! = not active in a repeat. A selection: hits, their analogues and other compounds. The true share with any hit is near 3.1%.

SMILES	PHOSPHO1 block	core dimer inh	SUMO HTRF inh	VIM-2 inh	NS3 helicase inh	IMP-1 inhibitor
O=C(NCc1nc2ccccc2[nH]1)c1ccc(Cl)c(S(=O)(=O)N2CCCC2)c1	16	4	-8	-8	-8	-4
O=c1cc(-c2cc3ccccc3o2)c2cc(O)ccc2o1	11	-1	18	-1	12	-2
C(#CCN1CCCC1)CC(c1ccccc1)c1ccccc1	39	-4	16	-2	-13	-1
Cc1cc2oc(=O)c(CC(=O)O)c(C)c2c2occ(C(C)(C)C)c12	16	9	28	11*	11	4
COc1cc(NS(=O)(=O)c2ccc(NC(=O)/C=C/C(=O)O)cc2)nc(OC)n1	-39	-7	4	1	21	-2
O=C(O)C/C(=C\c1cc2c(cc1Br)OCO2)c1nc2ccccc2s1	-14	-1	15	8.8*	17	-4
Cc1ccc(C(=O)Cn2ncsc2=N)cc1	-59	1	-10	-2	-1	25*
COC(=O)Nc1ccc(S(=O)(=O)N2CCCC(C(=O)NC3CCS(=O)(=O)C3)C2)cc1 (stereo unspecified)	-5	-7	10	-4	-1	-4
Cc1ccc(NC(=O)CN2C(=O)S/C(=C/c3ccc(-c4cccc(C(=O)O)c4)o3)C2=O)cc1	28	.	81*	-3	21	-3
Cc1ccc(C)n1-c1cccc(C(=O)O)c1	79*	-82	32	.	.	.
Cn1c(CO)cnc1SCc1c(Cl)cccc1Cl	74*	-2	-9	0	-8	-2
COc1cccc(N=C(N)N=C(N)N)c1	19	2	13	-1	-2	-1
COc1ccc(-c2n[nH]c(=S)n2-c2ccc(C)cc2)cc1	6	-2	-21	0	-2	-3
O=C1c2cccc3cccc(c23)C(=O)N1CC1CCN(CC(O)COc2ccc3ccccc3c2)CC1 (stereo unspecified)	.	-3	.	.	.	.
COc1ccc2c(c1)c1ncn(CCN3CCCC3)c(=O)c1n2C	0	3	24	3	-2	-1
Cc1ccc(S(=O)(=O)C(C#N)c2nc3ccccc3nc2N2CCCCC2)cc1 (stereo unspecified)	93*	.	83*	.	.	.
CC(C)NC(=S)N/N=C/c1cc(Br)ccc1O	-10	7	1	1	-2	0
N#Cc1c(-c2ccco2)cc(-c2cccnc2)nc1N	-2	45	57	1	8	-3
COc1ccc(N2Cc3cccc(C(=O)NC(C)CCc4ccco4)c3C2=O)cc1 (stereo unspecified)	4	63*	40	2	23	-4
O=C(N/N=C/c1ccc(O)cc1O)c1ccc(CN2C(=O)c3cccc4cccc2c34)cc1	-41	54*	-50	-4	-2	-3
CSCC[C@H](NC(=O)C1CCCC1)c1nc2ccccc2[nH]1	48	-4	-2	-2	2	0
COC(=O)c1ccc(NC(C)C(=O)OC)c([N+](=O)[O-])c1 (stereo unspecified)	17	-4	4	-1	-2	-4
COc1cc(-c2nnc(SCC(=O)c3cc(C)n(CC4CCCO4)c3C)o2)cc(OC)c1OC (stereo unspecified)	4	7	8	-1	2	-3
COc1ccc(COC(=O)C2=C(C)NC(=O)NC2c2cc(Br)c(O)c(OC)c2)cc1 (stereo unspecified)	9	-4	-6	-3	-5	-2
O=C(CSc1nc2nc(-c3cccs3)cc(C(F)(F)F)c2c(=O)[nH]1)Nc1c(F)c(F)c(F)c(F)c1F	9	25	24	-3	12	-3
SMILES	PHOSPHO1 block	core dimer inh	SUMO HTRF inh	VIM-2 inh	NS3 helicase inh	IMP-1 inhibitor
CCCCN(C(=O)c1cc(-c2ccco2)nc2ccccc12)c1c(N)n(CCCC)c(=O)[nH]c1=O	.	36	.	.	.	.
Cc1cccc(C(=O)NNC(=O)C2CC2)c1	14	4	8	8.7*	4	-2
CC(C)c1cc(C(C)C)c(S(=O)(=O)N2c3ccccc3[C@@]3(Br)C[C@H]4C(=O)N[C@@H](Cc5ccccc5)C(=O)N4[C@@H]23)c(C(C)C)c1	.	46*	.	.	.	.
c1c2c(cc3sc(N4CCOCC4)nc13)OCO2	93*	-9	6	-1	-2	-3
CC1=C(C(=O)Nc2ccccc2C)C(c2ccc(C)o2)n2c(s/c(=C/c3ccccc3)c2=O)=N1 (stereo unspecified)	5	48*	-4	-2	12	-3
O=C(Nc1ccc(F)c(F)c1)c1cc(S(=O)(=O)N2CCN(c3ccccn3)CC2)ccc1F	8	4	8	1	11	4.6*
O=C(CSc1ncc(-c2ccc(F)cc2)[nH]1)NCc1ccco1	74*	9	22	-2	3	-3
CC(=O)N1N=C(c2ccc(C)cc2)OC1c1cccnc1 (stereo unspecified)	61*	3	12	-1	-2	-2
O=[N+]([O-])c1ccccc1/C=C/C=N/n1c(-c2cc(-c3ccccc3)n[nH]2)n[nH]c1=S	-69	15	.	-4	-1	-4
Cc1nc(NC(=O)CCN2C(=O)C3CC=CCC3C2=O)sc1C (stereo unspecified)	61*	1	-6	-4	8	-4
COc1ccc2nc(-c3ccco3)c(-c3ccco3)nc2c1	40	40	71*	1	29	3
COc1ccc(C2Nc3ccccc3C(=O)N2Cc2ccco2)cc1CN1C(=O)c2ccccc2C1=O (stereo unspecified)	9	13	5	-1	-5	4.7*!
Cc1ccc(NC(=O)NNS(=O)(=O)c2ccc(Br)cc2)cc1	-12	-3	-2	-3	3	0
Cc1cccc(C(=O)N=c2c(C#N)cc3c(=O)n4cccc(C)c4nc3n2Cc2ccco2)c1	-7	60*	27	4	17	-3
CC(=O)Nc1ccccc1C(=O)N1CCN(Cc2ccc3c(c2)OCO3)CC1	14	9	1	-2	2	-2
COC(=O)c1ccc(CSc2n[nH]c(=S)s2)o1	102*	-6	9	-2	1	-8
CC(NC(=O)N1CCN(c2ccccc2F)CC1)c1ccc(F)c(F)c1 (stereo unspecified)	27	-12	3	-2	6	-4
COc1cc(/C=N/n2cnnc2)ccc1OC(=O)c1ccco1	51	-2	13	-2	-2	-3
Oc1ccc(-c2cn3c(n2)SCC3)cc1	98*	-2	-1	1	6	0
CC1(C)Oc2ccc3ccc(=O)oc3c2-c2cn[nH]c21	14	-2	24	8.0*	-4	-4
